One test deals with Hep 3B2. Kind of test: Cytotoxicity against human Hep3B cells assessed as reduction in cell viability by MTS assay. The format is functional, cell-based. Put shortly:
(§1)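 In vitro cytotoxicity was tested on a panel of five human cancer lines (HL60, A549, Hep3B, MCF-7, SW480), following an earlier published method. Values are reported as IC50 in μM.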
For orientation: Tetrazolium dyes change colour on reduction, which living cells bring about.

A further test has as its system HL-60. Kind of test: Cytotoxicity against human HL60 cells assessed as reduction in cell viability by MTS assay. The format is functional, cell-based. Put shortly: as §1
In a further test the test system is A549. Kind of test: Cytotoxicity against human A549 cells assessed as reduction in cell viability by MTS assay. The format is functional, cell-based. Put shortly: as §1
A further test has as its system SW480. Kind of test: Cytotoxicity against human SW480 cells assessed as reduction in cell viability by MTS assay. Format: functional, cell-based. The procedure, abridged:
as §1

The test system of the next test is MCF7. Kind of test: Cytotoxicity against human MCF7 cells assessed as reduction in cell viability by MTS assay. Format: functional, cell-based. The procedure, abridged:
as §1

The test system of a further test is Candida albicans. The test can be described thus: Antifungal activity against Candida albicans assessed as reduction in fungal growth incubated for 48 hrs by two fold serial dilution method. Format: functional.
Test [1] concerns Staphylococcus aureus. Kind of test: Antibacterial activity against methicillin-resistant Staphylococcus aureus. Format: functional.
The subject of test [2] is Staphylococcus aureus. Kind of test: Antibacterial activity against Staphylococcus aureus. The format is functional.

As usually defined, the IC50 is the point on the concentration scale where inhibition reaches its midpoint. A word on the MIC50: it is an inhibitory concentration at the 50% level, which refers to growth in some studies and to a panel of isolates in others. By MIC90 is commonly meant an inhibitory concentration at the 90% level, which refers to growth in some studies and to a panel of isolates in others.

Converted amounts (≈) assume the structure as drawn. The source made the active and inactive calls. No cut-off for these calls is given here.

Consider `COC(=O)CC/C(C)=C/[C@H]1C=C(C)[C@@H](C)[C@H]2[C@H](CC(C)C)NC(=O)[C@]21C(=O)CCC(=O)O`, for which the result in the test with Hep 3B2, in the test with HL-60, with A549, in the test with SW480 and in the test on MCF7 was inactive.
For `COC(=O)CCC(=O)[C@@]12C(=O)N[C@@H](CC(C)C)[C@@H]1[C@H](C)C(C)=C[C@@H]2/C=C(\C)CCC(=O)O`, the result with Hep 3B2, in the test on HL-60, in the test on A549, in the test on SW480 and with MCF7 was inactive.
As to `COC(=O)[C@H](O)CS[C@@H]1CC(=O)[C@H](O)CC/C(C)=C/[C@H]2C=C(C)[C@@H](C)[C@H]3[C@H](CC(C)C)NC(=O)[C@]32C1=O`, the IC50 in the test on Hep 3B2 was found to be 8.2 µM; with HL-60 it was 3 µM; in the test with A549, 16.7 µM; in the test on SW480, 13.6 µM; in the test with MCF7, 17.1 µM. Also, the MIC50 is 94.7 µg/mL (≈ 177 µM) in the test with Candida albicans, 10.6 µg/mL (≈ 19.8 µM) against Staphylococcus aureus [1] and 14.5 µg/mL (≈ 27.1 µM) with Staphylococcus aureus [2]. Further, the MIC90 with Candida albicans is > 100 µg/mL; against Staphylococcus aureus [1] it was 14.7 µg/mL (≈ 27.4 µM); against Staphylococcus aureus [2] it was 27 µg/mL (≈ 50.4 µM).
Regarding `CC(=O)NCCS[C@@H]1CC(=O)[C@H](O)CC/C(C)=C/[C@H]2C=C(C)[C@@H](C)[C@H]3[C@H](CC(C)C)NC(=O)[C@]32C1=O`, the IC50 was 19.9 µM in the test on Hep 3B2; 9.3 µM with HL-60; > 20 µM with A549; 10.1 µM with SW480; 16.1 µM with MCF7. In addition, the MIC50 in the test on Candida albicans was 43.3 µg/mL (≈ 83.5 µM); in the test with Staphylococcus aureus [1], 17.5 µg/mL (≈ 33.7 µM); in the test on Staphylococcus aureus [2] it was 40.8 µg/mL (≈ 78.7 µM). In addition, the values for the MIC90 in the test on Candida albicans, in the test with Staphylococcus aureus [1] and in the test with Staphylococcus aureus [2] were 89.9 µg/mL (≈ 173 µM), 28.4 µg/mL (≈ 54.8 µM) and 58.5 µg/mL (≈ 113 µM), respectively.
